From PubChem
Compounds with a hit are over-represented: about 1.7% of the library has one in this group of screens.
DNMT1 block = human DNMT1 methyltransferase inhibitors, primary screen, biochemical, molecular beacon, fluorescence, HinP1I cleavage, uHTS. DNA (cytosine-5)-methyltransferase 1 (Homo sapiens), P26358. 0.83% of 360,000 active. inhibition (reported as % activation of signal), % at 10 µM. AID 588458, 2011; in the data active = inhibition above about 50%
LMPTP inh = LMPTP phosphatase inhibitors, primary screen, biochemical, fluorescence intensity, uHTS | Low molecular weight phosphotyrosine protein phosphatase (Homo sapiens), P24666 | recombinant LMPTP-A, OMFP fluorogenic substrate | inhibition, % at 20 µM | 0.22% of 360,000 active | AID 651560, 2012;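 active = compounds that cut the enzyme signal by at least half of the control window in the single-dose screen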;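 also: plate controls were DMSO wells with enzyme plus substrate for no effect and substrate without enzyme for full effect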
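Test system – LMPTP-A enzyme · Amount – LMPTP-A at 0.625 nM final in the reaction · Buffer or medium – Bis-Tris pH 6.0, DTT, detergent · Reagent – OMFP 400 µM · Doses – single 20 µM dose · Schedule – reaction 50 min, room temperature, dark · Detection – fluorescence intensity of OMFP turnover product · Evaluation – percent inhibition versus substrate-only and uninhibited controls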
Scp1 inh = Scp-1 phosphatase inhibitors, primary screen, biochemical, colorimetric, uHTS; Carboxy-terminal domain RNA polymerase II polypeptide A small phosphatase 1 (Homo …; Recombinant Scp1, phosphopeptide, malachite green phosphate absorbance; inhibition, % at 20 µM; 0.88% of 340,000 active;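 active = inhibition above about 50% at 20 µM, limit read from the data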;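 also: plate controls were DMSO wells with enzyme for no effect and wells lacking enzyme for full effect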
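Times: enzyme reaction 45 min at room temperature, colour 5 min, stabilisation 30 min. Material: SCP-1 catalytic fragment, aa 76-261. Medium: Acidic Tris acetate buffer with magnesium and detergent. Signal: colorimetric free-phosphate detection, absorbance 630 nm. Read-out basis: % inhibition of SCP-1 phosphate liberation. Reagent: Phosphorylated 17-residue peptide substrate.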
STEP inh = STEP phosphatase inhibitors, primary screen, biochemical, fluorescence intensity, uHTS. 0.25% of 360,000 active. AID 588621, 2011. inhibition, % at 20 µM. Tyrosine-protein phosphatase non-receptor type 5 (Homo sapiens), P54829. recombinant STEP, OMFP fluorogenic substrate;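 active = inhibition at 20 µM, scaled per plate between control wells, above about 37%, limit read from the data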;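 also: 0% = DMSO with enzyme and substrate and 100% = substrate only without enzyme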
Target sequence (P54829 whole entry, looked up): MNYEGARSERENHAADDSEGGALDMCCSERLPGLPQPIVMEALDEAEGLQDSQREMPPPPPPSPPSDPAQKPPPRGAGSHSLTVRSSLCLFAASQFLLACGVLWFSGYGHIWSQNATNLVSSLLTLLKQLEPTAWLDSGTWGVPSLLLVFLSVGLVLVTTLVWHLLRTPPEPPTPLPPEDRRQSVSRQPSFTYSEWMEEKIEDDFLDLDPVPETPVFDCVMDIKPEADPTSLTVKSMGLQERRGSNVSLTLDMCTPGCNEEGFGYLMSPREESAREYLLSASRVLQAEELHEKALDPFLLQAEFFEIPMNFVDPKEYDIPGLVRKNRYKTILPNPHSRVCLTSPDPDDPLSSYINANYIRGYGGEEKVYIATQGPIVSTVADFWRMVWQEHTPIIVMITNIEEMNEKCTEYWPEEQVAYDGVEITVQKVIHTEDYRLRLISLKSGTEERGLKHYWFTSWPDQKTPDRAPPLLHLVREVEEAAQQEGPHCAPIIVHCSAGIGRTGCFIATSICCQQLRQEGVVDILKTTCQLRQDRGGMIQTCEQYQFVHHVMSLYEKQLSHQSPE
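Measure: Control-normalized % inhibition with plate pattern correction | Test system: STEP phosphatase, cell-free reaction | Medium: pH 6.0 Bis-Tris with DTT and Tween 20 | Technique: Fluorescence, 480/540 nm | Times: Reaction 20 min, ambient temperature | Doses: Single compound dose of 20 µM, 1% DMSO final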
SUMO1 PPI mod = modulators of SUMO1 protein-protein interactions, primary screen, biochemical, uHTS; Small ubiquitin-related modifier 1 (Homo sapiens), P63165; SUMO1 binding to a labelled peptide, TR-FRET, 1 h; inhibition, % at 20 µM; 0.33% of 360,000 active; AID 602429, 2012; in the data active = inhibition above about 37%
Scp-1 conf = Scp-1 phosphatase inhibitors, retest, confirmation, biochemical, colorimetric, single concentration; shares compounds with Scp1 inh; recombinant SCP-1 catalytic domain, phosphate release, malachite green absorbance; inhibition, % at 20 µM; 61% of 2,500 active; AID 540281, 2011;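 also: plate controls were DMSO with enzyme for no effect and buffer wells lacking enzyme for full effect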
MG interference = colorimetric readout interference by compounds, confirmation, artefact control for Scp-1 inhibitor project, biochemical, single concentration | shares compounds with Scp1 inh | Colorimetric interference counterscreen, malachite green absorbance 630 nm | apparent inhibition (interference), % at 20 µM | 2,500 tested, under 10 active;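 also: compounds added after enzyme reaction finished so only phosphate colour detection is probed; plate controls were DMSO wells with completed Scp-1 reaction for no effect and substrate wells lacking enzyme for full effect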
Scp-1 Tm shift = Scp-1 binding by thermal shift, confirmation, orthogonal assay for Scp-1 inhibitor project, biophysical, differential scanning fluorimetry | 25% of 1,500 active | AID 540329, 2011 | shares compounds with Scp1 inh | Recombinant SCP1, Sypro Orange thermal shift Tm | thermal shift relative to vanadate control, % at 40 µM;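 active = substances whose mean melting-temperature shift, as a percentage of the reference inhibitor's shift, reaches about 5.3%, limit read from the data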;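 also: 0% = Tm of DMSO wells and 100% = Tm with sodium orthovanadate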
* marks the source's active call; other numbers are inactive results.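 The calls were made as follows, unless noted: active = inhibition of at least 30% at 20 µM; inactive = the rest.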

Screening O=C(COC(=O)COc1ccc(Br)cc1)Nc1cccnc1Cl returned DNMT1 block -1, LMPTP inh 0, Scp1 inh 58*, STEP inh 0, SUMO1 PPI mod 2, Scp-1 conf -10 and MG interference -12.
Screening C[N+]1(CCCCSc2ccc(O)cc2)CCCCC1 returned DNMT1 block 12, LMPTP inh -1, Scp1 inh 98*, STEP inh 2, SUMO1 PPI mod -2, Scp-1 conf 83*, MG interference -15 and Scp-1 Tm shift -13.
Screening CC(C)NC(=O)N(C)C[C@H]1Oc2ccc(NC(=O)c3ccncc3)cc2C(=O)N([C@H](C)CO)C[C@@H]1C returned DNMT1 block 7, LMPTP inh 0, Scp1 inh 73*, STEP inh 0, SUMO1 PPI mod -5, Scp-1 conf 18 and MG interference -18.
Screening O=C(Nc1cccc(O)c1)c1noc2c1CCCCC2 returned DNMT1 block 8, LMPTP inh -2, Scp1 inh -6, STEP inh -5 and SUMO1 PPI mod 2.
COc1ccc(C2=[N+](C)CCn3cccc32)c(OC)c1 was read as DNMT1 block 3, LMPTP inh 0, Scp1 inh 103*, STEP inh 2, SUMO1 PPI mod -1, Scp-1 conf 96*, MG interference -7 and Scp-1 Tm shift 0.
Screening O=C(Nc1ccc(N2CCCC2)cc1)c1ccc(Cl)cc1Cl returned DNMT1 block 18, LMPTP inh -2, Scp1 inh -2, STEP inh 2 and SUMO1 PPI mod 5.
Screening CCOC(=O)C1CCCN(C(=O)c2ccc(Cn3c(=S)[nH]c4cc(C(=O)OC)ccc4c3=O)cc2)C1 (centres undefined) returned DNMT1 block 4, LMPTP inh 1, Scp1 inh 60*, STEP inh 4, SUMO1 PPI mod 2, Scp-1 conf 31*, MG interference -16 and Scp-1 Tm shift -2.
Screening CC(=O)N1CCN(c2nc(-c3ccco3)c3c(c2C#N)CC(C)(C)SC3)CC1 returned DNMT1 block -8, LMPTP inh 1, Scp1 inh -12, STEP inh 3 and SUMO1 PPI mod 8.
Cc1ccc(-c2nc(N=Nc3ccc(O)cc3)n[nH]2)cc1 was read as DNMT1 block 2, LMPTP inh 1, Scp1 inh -2, STEP inh -2 and SUMO1 PPI mod -37.
Screening CC1CCCC(C)N1C(=O)COc1ccc(C(=O)N/N=C/c2ccc(C(=O)O)cc2)cc1 (centres undefined) returned DNMT1 block 1, LMPTP inh 1, Scp1 inh -2, STEP inh -1 and SUMO1 PPI mod -1.
For COCCN(Cc1ccc(C)c(Br)c1)C(=O)Cn1cnc(S(=O)(=O)N2CCCC2)c1 the results were DNMT1 block 0, LMPTP inh 1, Scp1 inh 14, STEP inh -1 and SUMO1 PPI mod 2.
`Cc1c(NC(=O)CC2NC(=O)NC2=O)c(=O)n(-c2ccccc2)n1C` (centres undefined) gave Scp-1 conf -8 and MG interference -8.
For CCOC(=O)C1CCN(C2CC(=O)N(c3ccc(OCC)cc3)C2=O)CC1 (centres undefined) the results were DNMT1 block 0, LMPTP inh -2, Scp1 inh 52*, STEP inh 0, SUMO1 PPI mod -2, Scp-1 conf 15 and MG interference 0.
CC(=O)Nc1cccc(NC(=O)CSc2ccc(-c3ccco3)nn2)c1 was read as DNMT1 block 5, LMPTP inh 5, Scp1 inh 70*, STEP inh 1, SUMO1 PPI mod 0, Scp-1 conf 1 and MG interference -21.
Cc1ccc(NC(=O)CN2C(=O)CSc3ccc(S(=O)(=O)N4CCCCC4)cc32)cc1 was read as DNMT1 block -3, LMPTP inh 2, Scp1 inh 56*, STEP inh -2, SUMO1 PPI mod 2, Scp-1 conf 57*, MG interference -13 and Scp-1 Tm shift 47*.
For Cc1cccc(C(=O)NNC(=O)C2CCCCC2)c1O the results were DNMT1 block 1, LMPTP inh -1, STEP inh 2 and SUMO1 PPI mod 4.
`OC(COC1CCCCC1)CN1CCCCC1` (centres undefined) gave DNMT1 block 0, LMPTP inh 1, Scp1 inh 55*, STEP inh 2, SUMO1 PPI mod -1, Scp-1 conf -18 and MG interference -17.
O=C(COc1ccccc1[N+](=O)[O-])N/N=C/C=C/c1ccco1 was read as DNMT1 block 2, LMPTP inh 1, Scp1 inh -7, STEP inh 2 and SUMO1 PPI mod -14.
`O=C(CSc1ccsc1[N+](=O)[O-])NCCc1ccc(Cl)cc1` gave DNMT1 block -1, LMPTP inh 10, Scp1 inh 33, STEP inh 5 and SUMO1 PPI mod -5.
For O=C(O)Cc1sc(N/N=C\c2ccccc2)nc1-c1ccccc1 the results were DNMT1 block 90*, LMPTP inh 2, Scp1 inh 54*, STEP inh -1, SUMO1 PPI mod 5, Scp-1 conf 75*, MG interference -8 and Scp-1 Tm shift 18*.
